ChEMBL document CHEMBL3992547, “Antimicrobial activity of rhodanine-3-acetic acid derivatives” (Bioorg Med Chem, 2017)
Converted amounts (≈) assume the structure as drawn. The source made the active and inactive calls. No cut-off for these calls is given here.

What was measured:
[1] = test system: Mycobacterium tuberculosis; experiment: Antimycobacterial activity against Mycobacterium tuberculosis H37Rv 331/88 measured after 14 days by micromethod; type: functional; conditions: H37Rv 331/88, 336 h
[2] = test system: Mycobacterium tuberculosis; experiment: Antimycobacterial activity against Mycobacterium tuberculosis H37Rv 331/88 measured after 21 days by micromethod; type: functional; conditions: H37Rv 331/88, 504 h
Mycobacterium avium [3] = experiment: Antimycobacterial activity against Mycobacterium avium 330/88 measured after 14 days by micromethod; type: functional; conditions: 330/88, 336 h
Mycobacterium avium [4] = experiment: Antimycobacterial activity against Mycobacterium avium 330/88 measured after 21 days by micromethod; type: functional; conditions: 330/88, 504 h
Mycobacterium kansasii [5] = experiment: Antimycobacterial activity against Mycobacterium kansasii isolate 235/80 after 7 days by micromethod; type: functional; conditions: isolate 235/80, 168 h
Mycobacterium kansasii [6] = experiment: Antimycobacterial activity against Mycobacterium kansasii isolate 235/80 after 14 days by micromethod; type: functional; conditions: isolate 235/80, 336 h
Mycobacterium kansasii [7] = experiment: Antimycobacterial activity against Mycobacterium kansasii isolate 235/80 after 21 days by micromethod; type: functional; conditions: isolate 235/80, 504 h
Mycobacterium kansasii [8] = experiment: Antimycobacterial activity against Mycobacterium kansasii isolate 6509/96 after 7 days by micromethod; type: functional; conditions: isolate 6509/96, 168 h
Mycobacterium kansasii [9] = experiment: Antimycobacterial activity against Mycobacterium kansasii isolate 6509/96 after 14 days by micromethod; type: functional; conditions: isolate 6509/96, 336 h
Mycobacterium kansasii [10] = experiment: Antimycobacterial activity against Mycobacterium kansasii isolate 6509/96 after 21 days by micromethod; type: functional; conditions: isolate 6509/96, 504 h
[11] = Solubility of the compound in Sula's semisynthetic medium up to 1 mM; type: physicochemical
Staphylococcus aureus [12] = experiment: Antibacterial activity against Staphylococcus aureus CCM 4516/08 incubated for 24 hrs under dark condition by microdilution broth assay; type: functional; conditions: CCM 4516/08, 24 h
Summary of the method: (§1)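 Broth microdilution per M07-A07, modified, in Mueller-Hinton broth adjusted to pH 7.4 (±0.2). Inoculum is prepared in sterile water to McFarland 0.5 (1.5 × 10⁸ CFU/mL). Plates are incubated in the dark at 35 °C in humid air. MIC is read after 24 and 48 h as at least 95% growth reduction versus control (IC₉₅).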

Staphylococcus aureus [13] = experiment: Antibacterial activity against Staphylococcus aureus CCM 4516/08 incubated for 48 hrs under dark condition by microdilution broth assay; type: functional; conditions: CCM 4516/08, 48 h; summary of the method: as §1
Staphylococcus aureus [14] = experiment: Antibacterial activity against methicillin-resistant Staphylococcus aureus H 5996/08 incubated for 24 hrs under dark condition by microdilution broth assay; type: functional; conditions: H 5996/08, 24 h
Summary of the method: (§2)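 Microdilution broth method modified per M07-A07, in Mueller-Hinton broth adjusted to pH 7.4 (±0.2). Inoculum made in sterile water to 0.5 McFarland (1.5 × 10⁸ CFU/mL). Plates incubated in the dark at 35 °C in a humid atmosphere, with reads at 24 and 48 h. MIC taken as at least 95% growth reduction (IC₉₅) versus control.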

Staphylococcus aureus [15] = experiment: Antibacterial activity against methicillin-resistant Staphylococcus aureus H 5996/08 incubated for 48 hrs under dark condition by microdilution broth assay; type: functional; conditions: H 5996/08, 48 h; summary of the method: as §2
[16] = test system: Staphylococcus epidermidis; experiment: Antibacterial activity against Staphylococcus epidermidis H 6966/08 incubated for 24 hrs under dark condition by microdilution broth assay; type: functional; conditions: H 6966/08, 24 h; summary of the method: as §1
[17] = test system: Staphylococcus epidermidis; experiment: Antibacterial activity against Staphylococcus epidermidis H 6966/08 incubated for 48 hrs under dark condition by microdilution broth assay; type: functional; conditions: H 6966/08, 48 h; summary of the method: as §1
Escherichia coli [18] = experiment: Antibacterial activity against Escherichia coli CCM 4517 incubated for 24 hrs under dark condition by microdilution broth assay; type: functional; conditions: CCM 4517, 24 h; summary of the method: as §1
Escherichia coli [19] = experiment: Antibacterial activity against Escherichia coli CCM 4517 incubated for 48 hrs under dark condition by microdilution broth assay; type: functional; conditions: CCM 4517, 48 h; summary of the method: as §1
Klebsiella pneumoniae [20] = experiment: Antibacterial activity against Klebsiella pneumoniae D 11750/08 up to 500 uM incubated for 24 to 48 hrs under dark condition by microdilution broth assay; type: functional; summary of the method: as §1
Klebsiella pneumoniae [21] = experiment: Antibacterial activity against ESBL positive Klebsiella pneumoniae J 14368/08 up to 500 uM incubated for 24 to 48 hrs under dark condition by microdilution broth assay; type: functional; summary of the method: as §1
Pseudomonas aeruginosa = experiment: Antibacterial activity against Pseudomonas aeruginosa CCM 1961 up to 500 uM incubated for 24 to 48 hrs under dark condition by microdilution broth assay; type: functional; summary of the method: as §1
Candida albicans [22] = experiment: Antifungal activity against Candida albicans ATCC 44859 after 24 hrs by microdilution broth assay; type: functional; conditions: ATCC 44859, 24 h
Summary of the method: (§3)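 Broth microdilution per CLSI M27-A3 and M38-A2 in RPMI 1640 with glutamine, buffered to pH 7.0 with MOPS. Compounds are diluted in DMSO. Final inoculum is 5 × 10³ CFU/mL for yeasts and 0.5–5 × 10⁴ CFU/mL for moulds. Plates are incubated in the dark at 35 °C in humid air and read visually and/or at 540 nm after 24 and 48 h. MIC is ≥80% growth reduction (IC₈₀) for yeasts and ≥50% (IC₅₀) for filamentous fungi.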

Candida albicans [23] = experiment: Antifungal activity against Candida albicans ATCC 44859 after 48 hrs by microdilution broth assay; type: functional; conditions: ATCC 44859, 48 h; summary of the method: as §3
Candida tropicalis [24] = experiment: Antifungal activity against Candida tropicalis 156 after 24 hrs by microdilution broth assay; type: functional; conditions: Candida tropicalis, 156, 24 h; summary of the method: as §3
Candida tropicalis [25] = experiment: Antifungal activity against Candida tropicalis 156 after 48 hrs by microdilution broth assay; type: functional; conditions: Candida tropicalis, 156, 48 h; summary of the method: as §3
Nakaseomyces glabratus [26] = experiment: Antifungal activity against Candida glabrata 20/I after 24 hrs by microdilution broth assay; type: functional; summary of the method: as §3
Nakaseomyces glabratus [27] = experiment: Antifungal activity against Candida glabrata 20/I after 48 hrs by microdilution broth assay; type: functional; summary of the method: as §3
Trichosporon asahii [28] = experiment: Antifungal activity against Trichosporon asahii 1188 after 24 hrs by microdilution broth assay; type: functional; conditions: Trichosporon asahii, 1188, 24 h; summary of the method: as §3
Trichosporon asahii [29] = experiment: Antifungal activity against Trichosporon asahii 1188 after 48 hrs by microdilution broth assay; type: functional; conditions: Trichosporon asahii, 1188, 48 h; summary of the method: as §3
Aspergillus fumigatus [30] = experiment: Antifungal activity against Aspergillus fumigatus 231 after 24 hrs by microdilution broth assay; type: functional; conditions: Aspergillus fumigatus, 231, 24 h; summary of the method: as §3
Aspergillus fumigatus [31] = experiment: Antifungal activity against Aspergillus fumigatus 231 after 48 hrs by microdilution broth assay; type: functional; conditions: Aspergillus fumigatus, 231, 48 h; summary of the method: as §3
[32] = test system: Trichophyton mentagrophytes; experiment: Antifungal activity against Trichophyton mentagrophytes 445 after 72 hrs by microdilution broth assay; type: functional; conditions: Trichophyton mentagrophytes, 445, 72 h
Summary of the method: (§4)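 Broth microdilution per CLSI M38-A2 in RPMI 1640 with glutamine, buffered to pH 7.0 with MOPS, with DMSO as diluent. Final inoculum is 0.5–5 × 10⁴ CFU/mL. Plates are incubated in the dark at 35 °C in humid air and read visually and/or at 540 nm after 72 and 120 h. MIC is at least 50% growth reduction versus control.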

[33] = test system: Trichophyton mentagrophytes; experiment: Antifungal activity against Trichophyton mentagrophytes 445 after 120 hrs by microdilution broth assay; type: functional; conditions: Trichophyton mentagrophytes, 445, 120 h; summary of the method: as §4
Pichia kudriavzevii = experiment: Antifungal activity against Candida krusei E28 after 24 to 48 hrs hrs by microdilution broth assay; type: functional; summary of the method: as §3
Lichtheimia corymbifera = experiment: Antifungal activity against Absidia corymbifera 272 after 24 to 48 hrs hrs by microdilution broth assay; type: functional; summary of the method: as §3
Enterococcus [34] = experiment: Antibacterial activity against Enterococcus sp. J 14365/08 incubated for 24 hrs under dark condition by microdilution broth assay; conditions: J 14365/08, 24 h
Enterococcus [35] = experiment: Antibacterial activity against Enterococcus sp. J 14365/08 incubated for 48 hrs under dark condition by microdilution broth assay; conditions: J 14365/08, 48 h

CC(=O)Oc1ccccc1/C=C1\SC(=S)N(CC(=O)O)C1=O
MIC [1]: 32 µM (≈ 10.8 µg/mL) | MIC [2]: 32 µM (≈ 10.8 µg/mL) | MIC (Mycobacterium avium [3]): 62.5 µM (≈ 21.1 µg/mL) | MIC (Mycobacterium avium [4]): 62.5 µM (≈ 21.1 µg/mL) | MIC (Mycobacterium kansasii [5]): 62.5 µM (≈ 21.1 µg/mL) | MIC (Mycobacterium kansasii [6]): 62.5 µM (≈ 21.1 µg/mL) | MIC (Mycobacterium kansasii [7]): 62.5 µM (≈ 21.1 µg/mL) | MIC (Mycobacterium kansasii [8]): 62.5 µM (≈ 21.1 µg/mL) | MIC (Mycobacterium kansasii [9]): 62.5 µM (≈ 21.1 µg/mL) | MIC (Mycobacterium kansasii [10]): 62.5 µM (≈ 21.1 µg/mL) | solubility [11]: Soluble | MIC95 (Staphylococcus aureus [12]): 62.5 µM (≈ 21.1 µg/mL) | MIC95 (Staphylococcus aureus [13]): 62.5 µM (≈ 21.1 µg/mL) | MIC95 (Staphylococcus aureus [14]): 62.5 µM (≈ 21.1 µg/mL) | MIC95 (Staphylococcus aureus [15]): 62.5 µM (≈ 21.1 µg/mL) | MIC95 [16]: 31.2 µM (≈ 10.5 µg/mL) | MIC95 [17]: 31.2 µM (≈ 10.5 µg/mL) | MIC95 (Escherichia coli [18]): > 500 µM | MIC95 (Escherichia coli [19]): > 500 µM | Activity (Klebsiella pneumoniae [20]): inactive | Activity (Klebsiella pneumoniae [21]): inactive | Activity (Pseudomonas aeruginosa): inactive | MIC80 (Candida albicans [22]): > 500 µM | MIC80 (Candida albicans [23]): > 500 µM | MIC80 (Candida tropicalis [24]): > 500 µM | MIC80 (Candida tropicalis [25]): > 500 µM | MIC80 (Nakaseomyces glabratus [26]): > 500 µM | MIC80 (Nakaseomyces glabratus [27]): > 500 µM | MIC80 (Trichosporon asahii [28]): > 500 µM | MIC80 (Trichosporon asahii [29]): > 500 µM | MIC50 (Aspergillus fumigatus [30]): > 500 µM | MIC50 (Aspergillus fumigatus [31]): > 500 µM | MIC50 [32]: 250 µM (≈ 84.3 µg/mL) | MIC50 [33]: 500 µM (≈ 169 µg/mL) | Activity (Pichia kudriavzevii): inactive | Activity (Lichtheimia corymbifera): inactive | MIC95 (Enterococcus [34]): 62.5 µM (≈ 21.1 µg/mL) | MIC95 (Enterococcus [35]): 125 µM (≈ 42.2 µg/mL)
